According to ChEMBL document CHEMBL4138196, “Discovery and structure-activity relationship of novel 4-hydroxy-thiazolidine-2-thione derivatives as tumor cell specific pyruvate kinase M2 activators” (Eur J Med Chem, 2018):

What was measured:
Pyruvate kinase PKM = Pyruvate kinase PKM (Homo sapiens, UniProt P14618); experiment: Activation of N-terminal His -tagged human PKM2 expressed in Escherichia coli BL21 using PEP as substrate measured at 30 secs intervals for between 3 and 6 mins by fluorescent pyruvate kinase-lactate dehydrogenase coupled assay
Chain of Pyruvate kinase PKM (P14618 whole entry): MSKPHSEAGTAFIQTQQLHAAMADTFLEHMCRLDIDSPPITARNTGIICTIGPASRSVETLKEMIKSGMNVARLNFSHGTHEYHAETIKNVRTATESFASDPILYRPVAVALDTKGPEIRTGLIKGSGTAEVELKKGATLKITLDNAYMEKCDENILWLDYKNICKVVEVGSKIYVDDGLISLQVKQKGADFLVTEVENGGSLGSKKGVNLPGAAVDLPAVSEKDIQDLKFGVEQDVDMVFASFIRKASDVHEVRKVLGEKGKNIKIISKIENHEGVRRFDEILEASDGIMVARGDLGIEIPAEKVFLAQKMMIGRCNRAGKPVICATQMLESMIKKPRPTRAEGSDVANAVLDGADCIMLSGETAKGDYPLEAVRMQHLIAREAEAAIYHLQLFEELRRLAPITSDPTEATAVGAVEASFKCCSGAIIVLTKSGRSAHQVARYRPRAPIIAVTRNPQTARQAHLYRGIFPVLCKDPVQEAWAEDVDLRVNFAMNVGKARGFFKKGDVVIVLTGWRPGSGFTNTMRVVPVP

NCI-H1299 = experiment: Antiproliferative activity against human H1299 cells after 48 hrs by MTS assay; assay type: functional, cell-based; details: NCI-H1299, 48 h
Method in brief: (§1)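 Cells grown in RPMI 1640 with 9% FBS at 37°C, 5% CO2. 3000-10000 cells/well were left to attach 12 h, then given compound at five concentrations, or DMSO as vehicle control, for 48 h. MTS was added for 3 h at 37°C and absorbance read at 490 nm. IC50 (50% growth inhibition) was taken from triplicate dose-response curves.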

HCT-116 [1] = experiment: Antiproliferative activity against human HCT116 cells after 48 hrs by MTS assay; assay type: functional, cell-based; details: HCT-116, 48 h; method in brief: as §1
HeLa = experiment: Antiproliferative activity against human HeLa cells after 48 hrs by MTS assay; assay type: functional, cell-based; method in brief: as §1
PC-3 = experiment: Antiproliferative activity against human PC3 cells after 48 hrs by MTS assay; assay type: functional, cell-based; details: PC-3, 48 h; method in brief: as §1
[2] = Antiproliferative activity against HELF after 48 hrs by MTS assay; set-up: species or system Homo sapiens; method in brief: as §1
HCT-116 [3] = experiment: Cell cycle arrest in human HCT116 cells assessed as accumulation at G1 phase at 1.25 uM after 8 to 12 hrs by propidium iodide staining-based flow cytometric method (reference value: 40%); assay type: functional
Method in brief: (§2)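 HCT116 cells were exposed to DMSO or compound at 1.25, 2.5 or 5 μM; exposure is given as 8 h in the text and 12 h in the methods. Cells were harvested, washed twice in PBS and fixed in ice-cold ethanol at -4°C overnight. They were stained with propidium iodide (50 μg/mL) containing 0.1% RNase for 15 min in the dark at room temperature. Phase distribution was read by flow cytometry.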

HCT-116 [4] = experiment: Cell cycle arrest in human HCT116 cells assessed as accumulation at S phase at 1.25 uM after 8 to 12 hrs by propidium iodide staining-based flow cytometric method (reference value: 43.38%); assay type: functional; method in brief: as §2
HCT-116 [5] = experiment: Cell cycle arrest in human HCT116 cells assessed as accumulation at G2/M phase at 1.25 uM after 8 to 12 hrs by propidium iodide staining-based flow cytometric method (reference value: 21.28%); assay type: functional; method in brief: as §2
HCT-116 [6] = experiment: Cell cycle arrest in human HCT116 cells assessed as accumulation at G1 phase at 2.5 uM after 8 to 12 hrs by propidium iodide staining-based flow cytometric method (reference value: 40%); assay type: functional; method in brief: as §2
HCT-116 [7] = experiment: Cell cycle arrest in human HCT116 cells assessed as accumulation at S phase at 2.5 uM after 8 to 12 hrs by propidium iodide staining-based flow cytometric method (reference value: 43.38%); assay type: functional; method in brief: as §2
HCT-116 [8] = experiment: Cell cycle arrest in human HCT116 cells assessed as accumulation at G2/M phase at 2.5 uM after 8 to 12 hrs by propidium iodide staining-based flow cytometric method (reference value: 21.28%); assay type: functional; method in brief: as §2
HCT-116 [9] = experiment: Cell cycle arrest in human HCT116 cells assessed as accumulation at G1 phase at 5 uM after 8 to 12 hrs by propidium iodide staining-based flow cytometric method (reference value: 40%); assay type: functional; method in brief: as §2
HCT-116 [10] = experiment: Cell cycle arrest in human HCT116 cells assessed as accumulation at S phase at 5 uM after 8 to 12 hrs by propidium iodide staining-based flow cytometric method (reference value: 43.38%); assay type: functional; method in brief: as §2
HCT-116 [11] = experiment: Cell cycle arrest in human HCT116 cells assessed as accumulation at G2/M phase at 5 uM after 8 to 12 hrs by propidium iodide staining-based flow cytometric method (reference value: 21.28%); assay type: functional; method in brief: as §2
HCT-116 [12] = experiment: Cell cycle arrest in human HCT116 cells assessed as accumulation at G2/M phase after 8 to 12 hrs by propidium iodide staining-based flow cytometric method; assay type: functional; method in brief: as §2

With `O=S(=O)(Nc1ccc(C2(O)CSC(=S)N2Cc2cccnc2)cc1)c1ccc2c(c1)OCCO2` (stereo unspecified) the AC50 (Pyruvate kinase PKM) was 3140 nM, the IC50 (NCI-H1299) was 690 nM and the IC50 (HCT-116 [1]) was 810 nM. It also gave an IC50 (HeLa) of 460 nM, an IC50 (PC-3) of 660 nM and an IC50 [2] of 11800 nM. For the same compound, the Activity (HCT-116 [3]) was 20.37%, the Activity (HCT-116 [4]) was 30.52% and the Activity (HCT-116 [5]) was 48.86%. The Activity (HCT-116 [6]) was 17.35%, the Activity (HCT-116 [7]) was 23.99% and the Activity (HCT-116 [8]) was 56.76%. It also gave an Activity (HCT-116 [9]) of 11.58%, an Activity (HCT-116 [10]) of 27.65% and an Activity (HCT-116 [11]) of 63.21%. The Activity (HCT-116 [12]) was “Dose-dependent effect”.
